Assay [1] deals with T1, Somatostatin receptor type 1 (Homo sapiens, UniProt P30872). The assay can be described thus: Displacement of [125I]LTT-SRIF-28 from human sst1 receptor by autoradiography. In outline: (§1)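 Competition autoradiography on 20-μm cryostat sections of membrane pellets from cells expressing each cloned receptor. Buffer was 170 mM Tris-HCl pH 8.2 with 1% BSA, bacitracin and 10 mM MgCl2. Cold washes, 1-week film exposure, image quantification against isotope standards, IC50 derived.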
T1 sequence (P30872 whole entry): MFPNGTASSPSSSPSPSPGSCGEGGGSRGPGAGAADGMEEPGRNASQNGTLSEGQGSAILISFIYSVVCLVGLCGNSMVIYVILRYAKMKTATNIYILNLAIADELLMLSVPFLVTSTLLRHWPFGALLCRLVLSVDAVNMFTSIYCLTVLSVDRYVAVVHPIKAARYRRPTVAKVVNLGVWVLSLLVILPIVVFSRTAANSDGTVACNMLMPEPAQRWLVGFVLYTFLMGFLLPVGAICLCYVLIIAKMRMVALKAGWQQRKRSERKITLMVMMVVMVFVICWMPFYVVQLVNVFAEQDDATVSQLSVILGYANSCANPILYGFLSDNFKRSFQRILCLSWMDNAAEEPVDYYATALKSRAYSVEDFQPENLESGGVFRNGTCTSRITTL

Assay [2] addresses Somatostatin receptor type 2 (Homo sapiens, UniProt P30874). Nature of the assay: Displacement of [125I]LTT-SRIF-28 from human sst2 receptor by autoradiography. In outline:
as §1
For orientation: Loss of bound radioactivity is the signal in a displacement assay; it reports binding, not function.

The target of assay [3] is Somatostatin receptor type 3 (Homo sapiens, UniProt P32745). Nature of the assay: Displacement of [125I]LTT-SRIF-28 from human sst3 receptor by autoradiography. In outline:
as §1

Assay [4] has as its target Somatostatin receptor type 5 (Homo sapiens, UniProt P35346). Nature of the assay: Displacement of [125I]LTT-SRIF-28 from human sst5 receptor by autoradiography. In outline: as §1
For assay [5], the target named is Somatostatin receptor type 4 (Homo sapiens, UniProt P31391). Nature of the assay: Displacement of [125I]LTT-SRIF-28 from human sst4 receptor by autoradiography.
Somatostatin receptor type 4, sequence (P31391 whole entry): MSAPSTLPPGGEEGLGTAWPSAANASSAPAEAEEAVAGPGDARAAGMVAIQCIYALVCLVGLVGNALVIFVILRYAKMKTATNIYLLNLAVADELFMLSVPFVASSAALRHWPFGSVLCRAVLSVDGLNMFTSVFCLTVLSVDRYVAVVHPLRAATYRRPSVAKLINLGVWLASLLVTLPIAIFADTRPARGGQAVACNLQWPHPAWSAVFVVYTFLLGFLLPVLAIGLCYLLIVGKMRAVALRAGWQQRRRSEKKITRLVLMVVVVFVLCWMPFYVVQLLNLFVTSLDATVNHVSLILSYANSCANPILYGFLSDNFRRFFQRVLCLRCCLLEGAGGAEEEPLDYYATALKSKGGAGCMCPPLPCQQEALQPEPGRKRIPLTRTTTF
Assay [6] concerns the target T1, Somatostatin receptor type 1. The assay can be described thus: Agonist activity at human sst1 receptor expressed in Chinese hamster CCL39 cells by luciferase reporter gene assay relative to somatostatin-14. The class given is functional, cell-based. (In general: Reporter assays use an easily measured gene product as a stand-in for the process of interest.)

The source made the active and inactive calls. No cut-off for these calls is given here. Positions of bridges follow the written chain, without caps; N, C: chain ends. Non-standard residues stand in square brackets, D forms with d. Residues, ends and D or L forms follow the SMILES beside them. Phe(4-CH2NHiPr) = CC(C)NCc1ccc(C[C@H](N)C(=O)O)cc1

Somatostatin receptor type 5, sequence (P35346 whole entry): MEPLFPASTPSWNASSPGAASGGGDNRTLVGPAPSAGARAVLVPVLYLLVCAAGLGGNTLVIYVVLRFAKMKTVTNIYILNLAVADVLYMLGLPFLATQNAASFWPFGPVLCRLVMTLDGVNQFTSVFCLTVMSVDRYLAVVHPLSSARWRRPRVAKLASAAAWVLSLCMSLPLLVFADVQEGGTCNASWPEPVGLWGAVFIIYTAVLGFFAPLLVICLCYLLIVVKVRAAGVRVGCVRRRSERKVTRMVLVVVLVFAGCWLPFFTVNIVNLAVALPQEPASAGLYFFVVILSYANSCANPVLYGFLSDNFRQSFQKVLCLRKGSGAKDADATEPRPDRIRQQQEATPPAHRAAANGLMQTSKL
Somatostatin receptor type 3, sequence (P32745 whole entry): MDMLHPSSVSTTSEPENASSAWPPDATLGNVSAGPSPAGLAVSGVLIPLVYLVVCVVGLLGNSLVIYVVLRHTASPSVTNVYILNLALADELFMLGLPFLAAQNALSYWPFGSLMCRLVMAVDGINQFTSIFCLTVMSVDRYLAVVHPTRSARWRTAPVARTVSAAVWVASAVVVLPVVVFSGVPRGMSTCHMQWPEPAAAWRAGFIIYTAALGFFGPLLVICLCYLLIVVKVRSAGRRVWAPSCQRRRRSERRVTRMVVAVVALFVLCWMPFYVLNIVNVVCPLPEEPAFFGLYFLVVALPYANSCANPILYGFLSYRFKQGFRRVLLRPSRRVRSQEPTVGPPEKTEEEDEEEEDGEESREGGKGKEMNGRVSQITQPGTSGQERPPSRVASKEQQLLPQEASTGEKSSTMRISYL
Somatostatin receptor type 2, sequence (P30874 whole entry): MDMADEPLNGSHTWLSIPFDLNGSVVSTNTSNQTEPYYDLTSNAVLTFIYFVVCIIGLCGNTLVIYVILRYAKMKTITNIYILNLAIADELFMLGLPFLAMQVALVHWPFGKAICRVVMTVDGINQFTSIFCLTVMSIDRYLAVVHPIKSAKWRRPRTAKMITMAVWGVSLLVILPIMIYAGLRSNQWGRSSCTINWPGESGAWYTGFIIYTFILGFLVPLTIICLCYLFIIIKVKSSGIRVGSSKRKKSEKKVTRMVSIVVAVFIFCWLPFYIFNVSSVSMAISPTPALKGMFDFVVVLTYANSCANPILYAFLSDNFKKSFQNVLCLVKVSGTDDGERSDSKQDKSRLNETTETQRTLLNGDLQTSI

`CC(C)NCc1ccc(C[C@@H]2NC(=O)[C@@H](Cc3c[nH]c4ccccc34)NC(=O)[C@H](Cc3ccccc3)NC(=O)[C@@H](N)CSSC[C@@H](C(=O)N[C@H](C(N)=O)[C@@H](C)O)NC(=O)[C@H](Cc3ccccc3)NC2=O)cc1` (H-CF[dW][Phe(4-CH2NHiPr)]FCT-NH2; disulfide 1-6): the IC50 (in general, the point on the concentration scale where inhibition reaches its midpoint) in assay [1] is 108 nM; in assay [2], greater than 1000 nM; in assay [3] it was greater than 1000 nM; in assay [4], greater than 1000 nM.
In the case of `CC(C)NCc1ccc(C[C@@H]2NC(=O)[C@@H](N(C)C(=O)c3ccc4ccccc4c3)NC(=O)[C@H](Cc3ccccc3)NC(=O)[C@@H](N)CSSC[C@@H](C(=O)N[C@H](C(N)=O)[C@@H](C)O)NC(=O)[C@H](Cc3ccccc3)NC2=O)cc1`, the IC50 in assay [1] was 1 nM; in assay [2], greater than 1000 nM; in assay [5] it was 95 nM; in assay [3], 681 nM; in assay [4] it was greater than 1000 nM. The outcome in assay [6] was Active. Moreover, the half-maximal effective concentration (EC50) (in general, the concentration that produces a half-maximal response) in assay [6] is 3.9 nM.
Turning to `CC(C)NCc1ccc(C[C@@H]2NC(=O)[C@@H](Cc3c[nH]c4ccccc34)NC(=O)[C@H](Cc3ccccc3)NC(=O)[C@H](Cc3ccccc3)NC(=O)[C@@H](N)CSSC[C@@H](C(=O)O)NC(=O)[C@H](Cc3ccccc3)NC(=O)[C@H]([C@@H](C)O)NC2=O)cc1` (H-CFF[dW][Phe(4-CH2NHiPr)]TFC-OH; disulfide 1-8), the 50% inhibitory concentration (IC50) in assay [1], in assay [2], in assay [5], in assay [3] and in assay [4] was greater than 1000 nM throughout.
As for `CC(C)NCc1ccc(C[C@@H]2NC(=O)[C@H](N(C)C(=O)c3ccc4ccccc4c3)NC(=O)[C@H](Cc3ccccc3)NC(=O)[C@H](NC(=O)[C@@H](N)Cc3ccc(O)cc3)CSSC[C@@H](C(=O)N[C@@H](Cc3ccc4ccccc4c3)C(N)=O)NC(=O)[C@H](Cc3ccccc3)NC2=O)cc1`, the IC50 in assay [1] is 189 nM; in assay [2] it was greater than 1000 nM; in assay [5], greater than 1000 nM; in assay [3], 463 nM; in assay [4] it was greater than 1000 nM.
In the case of `CC(C)NCc1ccc(C[C@@H]2NC(=O)[C@@H](Cc3c[nH]c4ccccc34)NC(=O)[C@H](Cc3ccccc3)NC(=O)[C@H](Cc3ccccc3)NC(=O)[C@H](CCCCN)NC(=O)[C@@H](N)CSSC[C@@H](C(=O)O)NC(=O)[C@H](CO)NC(=O)[C@H]([C@@H](C)O)NC(=O)[C@H](Cc3ccccc3)NC(=O)[C@H]([C@@H](C)O)NC2=O)cc1` (H-CKFF[dW][Phe(4-CH2NHiPr)]TFTSC-OH; disulfide 1-11), the half-inhibitory concentration (IC50) is 31 nM in assay [1]; greater than 1000 nM in assay [2]; greater than 1000 nM in assay [5]; 150 nM in assay [3]; greater than 1000 nM in assay [4].
For `CC(C)NCc1ccc(C[C@@H]2NC(=O)[C@@H](Cc3c[nH]c4ccccc34)NC(=O)[C@H](Cc3ccccc3)NC(=O)[C@H](Cc3ccccc3)NC(=O)[C@H](CCCCN)NC(=O)[C@@H](NC(=O)[C@@H](N)Cc3ccc(O)cc3)CSSC[C@@H](C(=O)O)NC(=O)[C@H](CO)NC(=O)[C@H]([C@@H](C)O)NC(=O)[C@H](Cc3ccccc3)NC(=O)[C@H]([C@@H](C)O)NC2=O)cc1` (H-YCKFF[dW][Phe(4-CH2NHiPr)]TFTSC-OH; disulfide 2-12), the IC50 in assay [2], in assay [5] and in assay [3] was greater than 1000 nM each time. Also, the result in assay [6] was Active.
Take `CC(C)NCc1ccc(C[C@@H]2NC(=O)[C@@H](N(C)C(=O)c3ccc4ccccc4c3)NC(=O)[C@H](Cc3ccccc3)NC(=O)[C@@H](N)CSSC[C@@H](C(N)=O)NC(=O)[C@H](Cc3ccc(O)cc3)NC2=O)cc1`: the half-inhibitory concentration (IC50) was 4.7 nM in assay [1], greater than 1000 nM in assay [2], 252 nM in assay [3] and greater than 1000 nM in assay [4]. In assay [6], the outcome was Active.
In the case of `CC(C)NCc1ccc(C[C@@H]2NC(=O)[C@@H](Cc3c[nH]c4ccccc34)NC(=O)[C@H](Cc3ccccc3)NC(=O)[C@H](Cc3ccccc3)NC(=O)[C@H](CCCCN)NC(=O)[C@@H](N)CSSC[C@@H](C(=O)O)NC(=O)[C@H](Cc3ccccc3)NC(=O)[C@H]([C@@H](C)O)NC2=O)cc1` (H-CKFF[dW][Phe(4-CH2NHiPr)]TFC-OH; disulfide 1-9), the half-maximal inhibitory concentration (IC50) in assay [1] was 189 nM; in assay [2] it was greater than 1000 nM; in assay [5], 932 nM; in assay [3], 789 nM; in assay [4], greater than 1000 nM.
On to `CC(C)NCc1ccc(C[C@@H]2NC(=O)[C@@H](N(C)C(=O)c3ccc4ccccc4c3)NC(=O)[C@H](Cc3ccccc3)NC(=O)[C@H](Cc3ccccc3)NC(=O)[C@H](CCCCN)NC(=O)[C@@H](N)CSSC[C@@H](C(=O)O)NC(=O)[C@H](CO)NC(=O)[C@H]([C@@H](C)O)NC(=O)[C@H](Cc3ccc(O)cc3)NC(=O)[C@H]([C@@H](C)O)NC2=O)cc1`, for which the IC50 in assay [1] was 3.3 nM; in assay [2] it was greater than 1000 nM; in assay [5], 562 nM; in assay [3], greater than 1000 nM; in assay [4] it was greater than 1000 nM.
As to `C[C@@H](O)[C@H](NC(=O)[C@@H]1CSSC[C@H](NC(=O)[C@H](N)Cc2ccccc2)C(=O)N[C@@H](Cc2ccccc2)C(=O)N[C@H](Cc2c[nH]c3ccccc23)C(=O)N[C@@H](CCCCN)C(=O)N[C@@H]([C@@H](C)O)C(=O)N1)C(N)=O`, the concentration for half-maximal inhibition (IC50) in assay [1] was greater than 1000 nM.
As for `CC(C)NCc1ccc(C[C@@H]2NC(=O)[C@@H](N(C)C(=O)c3ccc4ccccc4c3)NC(=O)[C@H](Cc3ccccc3)NC(=O)[C@H](N)CSSC[C@@H](C(=O)N[C@@H](Cc3ccc4ccccc4c3)C(N)=O)NC(=O)[C@H](Cc3ccccc3)NC2=O)cc1` (single isomer, unassigned), the outcome in assay [6] was Active.
For the compound `CC(C)NCc1ccc(C[C@@H]2NC(=O)[C@@H](N(C)C(=O)c3ccc4ccccc4c3)NC(=O)[C@H](Cc3ccccc3)NC(=O)[C@H](NC(=O)[C@@H](N)Cc3ccc(O)cc3)CSSC[C@@H](C(=O)N[C@@H](Cc3ccc4ccccc4c3)C(N)=O)NC(=O)[C@H](Cc3ccccc3)NC2=O)cc1`, the half-inhibitory concentration (IC50) in assay [1] was 8.2 nM; in assay [2], greater than 1000 nM; in assay [5] it was 270 nM; in assay [3], 410 nM; in assay [4], greater than 1000 nM. Further, the outcome in assay [6] was Active.
For `CC(C)NCc1ccc(C[C@@H]2NC(=O)[C@H](N(C)C(=O)c3ccc4ccccc4c3)NC(=O)[C@H](Cc3ccccc3)NC(=O)[C@@H](N)CSSC[C@@H](C(=O)N[C@H](C(N)=O)[C@@H](C)O)NC(=O)[C@H](Cc3ccccc3)NC2=O)cc1`, the IC50 in assay [1] was 37 nM; in assay [2], greater than 1000 nM; in assay [3], 253 nM; in assay [4], greater than 1000 nM.
For `CC(C)NCc1ccc(C[C@@H]2NC(=O)[C@@H](Cc3c[nH]c4ccccc34)NC(=O)[C@H](Cc3ccccc3)NC(=O)[C@@H](NC(=O)[C@@H](N)Cc3ccc(O)cc3)CSSC[C@@H](C(=O)N[C@H](C(N)=O)[C@@H](C)O)NC(=O)[C@H](Cc3ccccc3)NC(=O)[C@H]([C@@H](C)O)NC2=O)cc1` (H-YCF[dW][Phe(4-CH2NHiPr)]TFCT-NH2; disulfide 2-8), the IC50 in assay [1] is 150 nM; in assay [2], greater than 1000 nM; in assay [5] it was greater than 1000 nM; in assay [3], 60 nM; in assay [4] it was greater than 1000 nM.
`CC(C)NCc1ccc(C[C@@H]2NC(=O)[C@@H](Cc3c[nH]c4ccccc34)NC(=O)[C@H](Cc3ccccc3)NC(=O)[C@H](Cc3ccccc3)NC(=O)[C@H](CCCCN)NC(=O)[C@@H](N)CSSC[C@@H](C(=O)O)NC(=O)[C@H](CO)NC(=O)[C@H]([C@@H](C)O)NC(=O)[C@H](Cc3ccc(O)c([125I])c3)NC(=O)[C@H]([C@@H](C)O)NC2=O)cc1` displayed an IC50 in assay [1] of 3.6 nM.
Consider `CC(C)NCc1ccc(C[C@@H]2NC(=O)[C@H](N(C)C(=O)c3ccc4ccccc4c3)NC(=O)[C@H](Cc3ccccc3)NC(=O)[C@@H](NC(=O)[C@H](N)Cc3ccc(O)cc3)CSSC[C@@H](C(=O)N[C@H](C(N)=O)[C@@H](C)O)NC(=O)[C@H](Cc3ccccc3)NC2=O)cc1`, for which the IC50 in assay [2], in assay [5], in assay [3] and in assay [4] was greater than 1000 nM throughout.
For the compound `CC(C)NCc1ccc(C[C@@H]2NC(=O)[C@H](N(C)C(=O)c3ccc4ccccc4c3)NC(=O)[C@H](Cc3ccccc3)NC(=O)[C@@H](N)CSSC[C@@H](C(N)=O)NC(=O)[C@H](Cc3ccc(O)cc3)NC2=O)cc1`, the IC50 in assay [1] is 530 nM; in assay [2], greater than 1000 nM; in assay [5], greater than 1000 nM; in assay [3] it was greater than 1000 nM; in assay [4] it was greater than 1000 nM.
Regarding `CC(C)NCc1ccc(C[C@@H]2NC(=O)[C@@H](Cc3c[nH]c4ccccc34)NC(=O)[C@H](Cc3ccccc3)NC(=O)[C@@H](NC(=O)[C@H](N)Cc3ccccc3)CSSC[C@@H](C(=O)N[C@H](C(N)=O)[C@@H](C)O)NC(=O)[C@H](Cc3ccccc3)NC2=O)cc1` (H-[dF]CF[dW][Phe(4-CH2NHiPr)]FCT-NH2; disulfide 2-7), the half-inhibitory concentration (IC50) in assay [1] is 14 nM; in assay [2], greater than 1000 nM; in assay [3], 72 nM; in assay [4] it was greater than 1000 nM.
As to `CC(C)NCc1ccc(C[C@@H]2NC(=O)[C@@H](N(C)C(=O)c3ccc4ccccc4c3)NC(=O)[C@H](Cc3ccccc3)NC(=O)[C@@H](NC(=O)[C@H](N)Cc3ccc(O)cc3)CSSC[C@@H](C(=O)N[C@H](C(N)=O)[C@@H](C)O)NC(=O)[C@H](Cc3ccccc3)NC2=O)cc1`, the half-maximal inhibitory concentration (IC50) was greater than 1000 nM in assay [2], 27 nM in assay [5], 158 nM in assay [3] and greater than 1000 nM in assay [4].

For the origin of these results see ChEMBL document CHEMBL1151856, “Novel, potent, and radio-iodinatable somatostatin receptor 1 (sst1) selective analogues” (J Med Chem, 2009).
